2 molecules from ChEMBL document CHEMBL5674869, “The Histone Methyltransferase Inhibitor A-366 Uncovers a Role for G9a/GLP in the Epigenetics of Leukemia” (PLoS One, 2015) can be followed below.

Activity calls are given as the source filed them. No cut-off for these calls is given here.

One data set has as its system HL-60. As to the kind of experiment: Antiproliferative activity against human HL-60 cells after 14 days by Cell-titer Glo assay. Format: functional, cell-based. The following applies: time 14.0 day. An outline of the steps: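 Leukemia cells (MV4;11 or HL-60) in medium with 10% FBS were treated with a dose range of compound for 14 days. Proliferation was read by CellTiter-Glo endpoint, with inhibition set against untreated controls and cell-free wells as 100% inhibition. Viability was also measured in parallel by trypan blue exclusion.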

A short description of data set [1]: Drug level in SCID/beige mouse muscle xenografted with human MV4-11 cells at 30 mg/kg/day via osmotic-mini pump. Format: ADME, organism-based, Muscle tissue. The settings on record: in vivo. An outline of the steps: (§1)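 Tumor-bearing SCID-beige female mice (6–8 wk) with subcutaneous flank MV4;11 xenografts (5 x 10^6 cells in 50% Matrigel, grown to ~200 mm3). Compound given by osmotic mini-pump at 30 mg/kg/day in 98% PEG-400/2% Tween-80. Separate PK/PD arm sacrificed after 2, 7 and 14 days of treatment; plasma and tissues collected and analyzed for drug levels.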
In general terms: Xenograft models place foreign cells or tissue in a host animal.

Data set [2] relates to HT-1080. Kind of data set: Antiproliferative activity against human HT-1080 cells upto 10 uM after 2 days by Cell-Titer-Glo assay. Format: functional, cell-based. The settings on record: time 2.0 day. An outline of the steps:
(§2)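 ATCC tumor lines were grown in their recommended media with 10% FBS and STR-authenticated. Cells were exposed to compound for the stated number of days. Viable cells were read by CellTiter-Glo endpoint. Inhibition was the ratio of treated to untreated wells, with cell-free wells set as 100% inhibition. The EC50 was taken from the dose response.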

For data set [3], the system named is MV4-11. As to the kind of experiment: Induction of cell morphology change in human MV4-11 cells assessed as increase in cytoplasm-nucleus ratio and nuclear lobulation at 5 uM after 10 days by Wright- Geimsa staining analysis. In kind it is functional, cell-based. The settings on record: time 10.0 day. An outline of the steps: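 MV4;11 cells exposed to DMSO or 5 μM compound for 10 days, then stained with a Wright-Giemsa kit. Morphology was examined for cytoplasm:nucleus ratio and nuclear lobulation.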

Another data set deals with MCF7. Kind of data set: Antiproliferative activity against human MCF7 cells assessed as effect on colony formation at 0.1 to 10 uM after 14 days by crystal violet staining based clonogenic assay. Format: functional, cell-based. The following applies: dose 0.1-10 µM, time 14.0 day. An outline of the steps: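 Clonogenic assay: 500 live cells per well were seeded into six-well plates in drug-free medium. Compound diluted in culture medium was added 24 h later. Cells were cultured at 37°C, then fixed and stained with 0.2% crystal violet. Colonies were counted on an automated colony counter.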

A short description of data set [4]: Drug level in SCID/beige mouse tumor xenografted with human MV4-11 cells at 30 mg/kg/day via osmotic-mini pump. In kind it is ADME, organism-based, Neoplasm. The following applies: in vivo. An outline of the steps:
as §1

Data set [5] deals with MV4-11. Kind of data set: Inhibition of cell viability in human MV4-11 cells after 14 days by trypan blue exclusion assay. Format: functional, cell-based. The following applies: time 14.0 day. In outline:
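MV4;11 cells treated 14 days with compound over a concentration range. Viability scored by trypan blue exclusion; parallel proliferation read by CellTiter-Glo.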

Data set [6] deals with T1, Histone-lysine N-methyltransferase EHMT2 (Homo sapiens) (UniProt Q96KQ7).
T1 sequence (whole entry): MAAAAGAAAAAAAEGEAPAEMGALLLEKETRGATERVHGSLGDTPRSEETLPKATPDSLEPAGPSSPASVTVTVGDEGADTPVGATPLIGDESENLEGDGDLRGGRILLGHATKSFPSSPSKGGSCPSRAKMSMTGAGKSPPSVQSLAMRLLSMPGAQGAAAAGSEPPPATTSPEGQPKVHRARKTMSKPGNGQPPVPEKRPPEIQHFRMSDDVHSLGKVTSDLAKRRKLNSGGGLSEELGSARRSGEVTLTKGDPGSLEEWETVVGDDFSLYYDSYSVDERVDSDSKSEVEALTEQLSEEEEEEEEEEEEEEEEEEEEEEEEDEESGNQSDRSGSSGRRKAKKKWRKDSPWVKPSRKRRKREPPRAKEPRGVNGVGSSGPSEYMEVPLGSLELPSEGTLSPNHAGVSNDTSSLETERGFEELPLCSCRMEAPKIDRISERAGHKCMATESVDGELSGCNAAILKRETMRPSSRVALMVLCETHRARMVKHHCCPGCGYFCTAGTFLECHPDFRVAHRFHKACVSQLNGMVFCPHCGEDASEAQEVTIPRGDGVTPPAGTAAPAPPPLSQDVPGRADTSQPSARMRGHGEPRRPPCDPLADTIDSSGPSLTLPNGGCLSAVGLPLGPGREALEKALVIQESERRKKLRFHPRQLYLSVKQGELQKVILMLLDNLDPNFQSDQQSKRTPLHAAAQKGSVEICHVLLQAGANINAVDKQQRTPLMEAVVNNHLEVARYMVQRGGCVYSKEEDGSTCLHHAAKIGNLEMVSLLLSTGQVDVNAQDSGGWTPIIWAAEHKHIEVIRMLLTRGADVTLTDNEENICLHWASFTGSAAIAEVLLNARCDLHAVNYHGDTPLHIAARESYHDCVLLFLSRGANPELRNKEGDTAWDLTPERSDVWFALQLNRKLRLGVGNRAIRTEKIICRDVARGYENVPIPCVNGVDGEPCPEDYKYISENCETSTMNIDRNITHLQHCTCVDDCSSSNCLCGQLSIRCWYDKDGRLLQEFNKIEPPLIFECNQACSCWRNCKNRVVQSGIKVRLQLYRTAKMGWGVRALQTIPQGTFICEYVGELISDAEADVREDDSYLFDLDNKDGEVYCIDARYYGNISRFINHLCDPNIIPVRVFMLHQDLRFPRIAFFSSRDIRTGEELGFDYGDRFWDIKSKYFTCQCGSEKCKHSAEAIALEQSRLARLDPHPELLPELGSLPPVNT
Kind of data set: Inhibition of G9a in human PC-3 cells assessed as effect on H3k4me2 levels at 0.3 to 3 uM after 72 hrs by Western blot analysis. The settings on record: dose 0.3-3 µM. Format: cell-based. In outline: (§3)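 PC-3 prostate cells incubated with DMSO, 0.3 or 3 μM compound for 72 h. Lysates probed by western blot with antibodies to H3K9me2, H3K4me2, H3K4me3, H3K9me3, H4K20me1, H4K20me3, H3K36me2 and H3K27me3.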
A general note: In western blotting, separated proteins are transferred to a membrane and probed.

Data set [7] deals with T1, Histone-lysine N-methyltransferase EHMT2 (Homo sapiens). Kind of data set: Inhibition of G9a in human PC-3 cells assessed as effect on H3k27me3 levels at 0.3 to 3 uM after 72 hrs by Western blot analysis. In kind it is cell-based. The settings on record: dose 0.3-3 µM. An outline of the steps:
as §3

The nature of data set [8]: Drug level in SCID/beige mouse liver xenografted with human MV4-11 cells at 30 mg/kg/day via osmotic-mini pump. Format: ADME, organism-based. The settings on record: in vivo. An outline of the steps: as §1
The test system of data set [9] is Mus musculus. As to the kind of experiment: Decrease in H3K9me2 level in SCID/beige mouse tumor xenografted with human MV4-11 cells at 30 mg/kg/day via osmotic-mini pump for 7 days by alphaLisa assay. In kind it is functional, organism-based. The following applies: Neoplasm, time 7.0 day. In outline:
(§4)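 Female SCID-beige mice, 6–8 weeks old, received 5 x 10^6 MV4;11 cells in 50% Matrigel subcutaneously in the flank. At about 200 mm3, compound was given at 30 mg/kg/day by osmotic mini-pump in 98% PEG-400/2% Tween-80. In the PK/PD arm, tumors were harvested at the stated day and H3K9me2 was measured by AlphaLISA relative to vehicle.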

Data set [10] has as its system Mus musculus. As to the kind of experiment: Decrease in H3K9me2 level in SCID/beige mouse tumor xenografted with human MV4-11 cells at 30 mg/kg/day via osmotic-mini pump for 14 days by alphaLisa assay. Format: functional, organism-based. The following applies: Neoplasm, time 14.0 day. In outline: as §4
Data set [11] concerns HT-1080. Kind of data set: Antiproliferative activity against human HT-1080 cells after 2 days by Cell-Titer-Glo assay. In kind it is functional, cell-based. The settings on record: HT-1080, 48 h. In outline:
as §2

Data set [12] has as its system HT-1080. As to the kind of experiment: Antiproliferative activity against human HT-1080 cells after 5 days by Cell-Titer-Glo assay. Format: functional, cell-based. The following applies: HT-1080, 120 h. In outline:
as §2

By EC50 is commonly meant the concentration that produces a half-maximal response. Read a high EC50 as lower potency in that assay.

With `COc1cc2c(cc1OCCCN1CCCC1)N=C(N)C21CCC1`, the result in the data set with HL-60 and in the data set with MV4-11 [3] was Active. The Drug uptake entry in [1], in [4] and in [8] was “Active” in each case. Also, the result with HT-1080 [2] and in the data set with MCF7 was inactive. Also, the inhibition result with MV4-11 [5], with Mus musculus [9] and in the data set on Mus musculus [10] was “Active” in each case. Further, the inhibition entry in [6] and in [7] was “inactive” in each case.

Regarding `COc1cc2c(NC3CCN(C(C)C)CC3)nc(C3CCCCC3)nc2cc1OCCCN1CCCC1`, the concentration for a half-maximal effect (EC50) was determined as 1400 nM in the data set on HT-1080 [11] and 500 nM in the data set with HT-1080 [12].
